Bioassay records (PubChem)
Rows were chosen to be rich in hits. Some 7.6% of all compounds tested hit in one or more screens of this group.
D1 allo mod: D1 dopamine receptor (human) allosteric modulation; AID 641; HEK293 D1, CRE-luciferase, dopamine EC30 potentiation; actives deviate in either direction; B-score at 10 µM; actives 5.9% (n = 58,000);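 active means luminescence count or its row- and column-corrected plate score outside the 99.7% band of the plate's sample wells, on either side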
Target sequence (P21728 whole entry, looked up): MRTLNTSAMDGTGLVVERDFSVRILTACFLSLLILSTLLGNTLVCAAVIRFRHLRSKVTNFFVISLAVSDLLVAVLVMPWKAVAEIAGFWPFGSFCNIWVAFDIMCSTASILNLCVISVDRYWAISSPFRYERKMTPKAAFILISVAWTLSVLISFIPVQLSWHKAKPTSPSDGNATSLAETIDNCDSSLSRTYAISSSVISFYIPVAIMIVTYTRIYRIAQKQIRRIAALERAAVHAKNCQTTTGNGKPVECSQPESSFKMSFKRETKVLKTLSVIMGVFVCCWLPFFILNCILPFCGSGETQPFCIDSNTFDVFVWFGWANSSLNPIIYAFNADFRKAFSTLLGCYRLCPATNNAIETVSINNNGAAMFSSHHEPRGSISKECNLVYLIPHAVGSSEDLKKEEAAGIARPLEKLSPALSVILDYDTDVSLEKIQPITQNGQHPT
DAT uptake mod: changed human dopamine transporter uptake under cocaine IC80; AID 449768; LLC-PK1 hDAT cells, [14C]-dopamine uptake with cocaine IC80; actives deviate in either direction; Q01959; B-score at 10 µM; actives 1.3% (n = 110,000);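 active means Z score or B-score, a plate-position-corrected score, falls beyond the plate's 99.7% confidence bounds, in either direction; inactive means both scores lie inside the 99.7% bounds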;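 further: scored against the spread of the other compound wells on the same plate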
M1 antag: M1 muscarinic receptor (rat) antagonism; P08482; CHO-M1 cells, Fluo-4 calcium, ACh EC80 antagonist mode; hits give low values; B-score at 10 µM; actives 3.4% (n = 64,000);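 active means calcium fluorescence response, raw or row-and-column corrected B-score, differing from the plate sample mean either way at a set confidence level, mostly lower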
M1 ag: activates the M1 muscarinic receptor; CHO-M1 cells, Fluo-4 calcium fluorescence, agonist mode; hits give high values; B-score at 10 µM; actives 3% (n = 64,000);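 active means fluorescence rise, raw or as B-score row- and column-corrected plate score, outside the 99.7% band of its plate's samples, either direction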
Jurkat viability: reduces viability or proliferation of Jurkat cells. Jurkat E6.1 viability, ATP luminescence, 48 h. inhibition, % at 4 µM. actives 1.2% (n = 56,000). AID 463;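 active means inhibition above the mean inhibition of all tested compounds plus 3 SD, cut at about 28% in these data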
HEK293 NFkB inh: lowers PMA/ionomycin-induced NF-kB signal in HEK293 cells; HEK-293 NF-kB luciferase reporter, luminescence; inhibition, % at 3 µM; actives 0.21% (n = 62,000); AID 465;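 active means inhibition above the mean of all tested compounds plus 3 SD, cut at about 40% in these data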;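 further: 0% = stimulated DMSO wells and 100% = 10 µM reference inhibitor 5653914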
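Timing: 1 h pretreatment, 16 h stimulation, 37 °C; system: HEK-293 cells with stable firefly luciferase reporter driven by four HIV NF-kB elements; doses: 3 µM once, 0.30% DMSO; measured by: luciferase luminescence; control set: DMSO and 10 µM reference inhibitor; repeats: single test; reagent: PMA plus ionomycin mix as NF-kB-activating stimulus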
M1 antag conf: confirmation of rat M1 muscarinic receptor antagonists; shares compounds with M1 antag; CHO-M1 cells, Fluo-4 calcium, ACh EC80 antagonism; hits give low values; calcium response (max-min fluorescence) at 10 µM; actives 43% (n = 1,700);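 active means calcium response below the same-plate mean of wells given acetylcholine alone at its 80%-effect dose, minus 3 SD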;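 further: raw fluorescence intensity difference in arbitrary instrument units and not normalized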
mGluR4 antag: mGluR4 (human) activity, M1 antagonist secondary assay; shares compounds with M1 antag; CHO-mGluR4 calcium flux, Fluo-4 fluorescence, glutamate EC80; hits give low values; fluorescence response (max-min) at 10 µM; actives 0.9% (n = 1,700);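 active means fluorescence response below the plate's average for near-maximal glutamate wells, less 3 SD of those wells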;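 further: raw unnormalized fluorescence span taken in the window right after glutamate addition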
An asterisk follows results filed as active; · = not tested or not shown.

SMILES	D1 allo mod	DAT uptake mod	M1 antag	M1 ag	Jurkat viability	HEK293 NFkB inh	M1 antag conf	mGluR4 antag
CC(=O)Nc1ccc(S(=O)(=O)N2CCN(c3nc(NC4CCCC4)c4ccccc4n3)CC2)cc1	·	1.44	-2.81*	0.169	2.5	17.6	514*	239
CC1CCCCN1CCn1cnc2c([nH]c3ccccc32)c1=O (stereo not drawn)	0.0111	-0.196	-6.94*	-0.867	1.1	1.0	355*	247
CC(Oc1ccccc1Cl)c1nnc(N)s1 (stereo not drawn)	·	-0.682	·	·	·	·	·	·
CCSc1sccc1C1C(C#N)=C(N)N(c2cccnc2)C2=C1C(=O)CC(C)(C)C2 (stereo not drawn)	2.4	0.146	-5.07*	0.00521	-3.0	15.2	622	199
Cc1cc(Cn2ccnc2)c(C)cc1Cn1ccnc1	0.208	0.909	-2*	-0.407	·	·	559	266
COc1ccc(-n2nnc3c(=O)n(Cc4cc(C)ccc4C)cnc32)cc1	0.512	-0.331	-2.15	-0.59	-4.5	5.4	·	·
c1ccc(-c2ccc(C3=Nn4c(nnc4-c4cc(-c5ccccc5)n[nH]4)SC3)cc2)cc1	·	-0.0112	·	·	·	·	·	·
CCN1/C(=C/c2ccc3ccccc3[n+]2CC)C=Cc2ccccc21	·	0.82	·	·	·	·	·	·
CCOC(=O)Nc1ccc2c(c1)N(C(=O)CCN1CCN(CCO)CC1)c1ccccc1S2	·	2.3	·	·	·	·	·	·
Cc1cc(C(=O)NCCCn2ccnc2)sc1-c1ccccc1	-1.57	1.22	-3.33*	-1.3	6.2	13.9	616	211
CCN1CCN(Cc2ccc(NC(=O)CC3Oc4ccc(C)cc4NC3=O)cc2)CC1 (stereo not drawn)	-0.793	0.207	-3.86*	-0.373	-2.2	21.5	335*	221
O=C(NC1CCCCC1)c1ccc(S(=O)(=O)NCc2ccco2)cc1	·	0.321	-2.44*	-1.26	6.1	3.9	634	228
NC(=O)NCC12CC3CC(CC(C3)C1)C2	-0.183	-1.35	-2.88*	0.55	0.5	11.0	668	248
O=C(CN1CCCC(O)C1)N1c2ccccc2Sc2ccc(C(F)(F)F)cc21 (stereo not drawn)	-1.66	0.919	-10.6*	0.407	-3.0	5.7	16*	227
COc1cc(C2C(C#N)=C(N)Oc3n[nH]c(C)c32)ccc1OC(=O)c1ccccc1 (stereo not drawn)	·	1.02	·	·	·	·	·	·
CC(=O)c1ccc(OCC(O)CN2C(C)CCCC2C)cc1 (stereo not drawn)	-0.105	-0.343	-1.98*	0.77	-5.6	12.5	518	245
O=C(CN1C(=O)/C(=C/c2ccccc2)SC1=S)Nc1ncc(Cc2ccccc2)s1	·	-0.29	·	·	·	·	·	·
c1ccn2c(SCc3ccc4c(c3)OCCO4)nnc2c1	-0.0766	0.369	-0.435	1.41	1.5	-10.9	·	·
CCOc1ccccc1NC1c2ccccc2C(=O)N1Cc1ccco1 (stereo not drawn)	·	-0.905	-0.863*	0.298	6.3	6.7	531	247
COc1ccc(-c2[nH]c(-c3cccc(OC)c3)nc2SCC(=O)NCc2ccco2)cc1	-0.00996	2.74	-3.05*	-1.14	-2.7	1.7	574	210
Cn1c2ccccc2c2nnc(SCN3C(=O)c4ccccc4C3=O)nc21	1.5	·	0.16	0.126	2.5	20.5	·	·
CCC1(C)Cc2ccccc2-c2nc3n(c(=O)c21)CCCCC3 (stereo not drawn)	2.19	-0.0153	-3.99*	-1.37	·	8.3	420*	215
O=C(CSc1nc2cc(Cl)ccc2s1)NC(=O)NCc1ccco1	0.202	-0.105	-2.11*	-1.22	-1.0	6.7	629	255
O=C(CCN1CCc2ccccc2CC1)c1ccc2c(c1)OCCO2	·	-1.26	-3.86*	0.069	·	·	215*	194
COCCNC(=O)C(c1cccs1)N(C(=O)Cn1nnc2ccccc21)c1cccc(C)c1 (stereo not drawn)	0.0843	-0.024	-18.3*	-0.47	1.2	10.0	679	234
SMILES	D1 allo mod	DAT uptake mod	M1 antag	M1 ag	Jurkat viability	HEK293 NFkB inh	M1 antag conf	mGluR4 antag
FC(F)Oc1ccc(NC(=S)NN2CCOCC2)cc1	·	-1.44	·	·	·	·	·	·
Cn1c(C(=O)N2CCN(c3ccc(F)cc3)CC2)cc2c(=O)n(C)c3ccccc3c21	-0.713	·	-1.67	-0.282	0.5	15.2	·	·
CCOC(=O)N1CCN(C(=O)CN(c2ccc(C)cc2)S(=O)(=O)c2c(C)noc2C)CC1	0.255	-0.031	-1.12*	0.148	8.5	5.3	639	255
CCOC(=O)N1CCC(N2Cc3cccc(C(=O)NCc4ccccn4)c3C2=O)CC1	0.415	0.0115	-2.5*	0.676	0.9	-1.3	500*	247
CCOCCCNC(=O)C1CCCN(S(=O)(=O)CC)C1 (stereo not drawn)	-1.48	-0.743	-0.354	-0.585	2.0	-0.2	·	·
Cc1ccc(S(=O)(=O)N2CCOCC2)cc1C(=O)NC1CCCCC1	-1.16	-1.55	0.246	0.528	-4.0	4.1	·	·
O=C(OCC(F)(F)F)c1cccc(COc2ccc3ccccc3c2)c1	·	-0.119	·	·	·	·	·	·
CCSc1nnc(-c2ccncc2)o1	·	0.25	·	·	·	·	·	·
N=c1n(CCN2CCOCC2)c2ccccc2n1CC(O)COc1ccccc1 (stereo not drawn)	-2.06	0.124	0.821	1.2	-0.9	20.6	·	·
COc1cc(NC(=O)c2c(F)c(F)c(F)c(F)c2F)c(OC)cc1Cl	-0.56	-0.821	-2.93*	-0.109	6.2	-5.7	529	148*
Cc1cc(C)nc(NS(=O)(=O)c2ccc(NC(=O)C3CC(=O)N(c4ccccc4)C3)cc2)n1 (stereo not drawn)	-1.18	0.571	0.56	-0.0999	1.2	6.6	·	·
CCCc1nnc(NC(=O)c2cccc(OC)c2)s1	-0.568	0.369	-0.0437	-0.831	-1.3	-30.4	·	·
O=C(Cn1cnc2sc(-c3ccccc3)cc2c1=O)NCc1ccccc1	·	0.00103	·	·	·	·	·	·
C=CCn1c(CNC(=O)c2ccco2)nnc1SCC(=O)Nc1cccc(Br)c1	·	0.31	·	·	·	·	·	·
Cc1ccc2c(c1)NC(=O)C(CC(=O)NCCN(CC(C)C)CC(C)C)O2 (stereo not drawn)	-0.676	0.691	-5.63*	0.822	-8.4	4.9	305*	248
O=C(NCCN1CCOCC1)C1CCN(c2nc3ccccc3o2)CC1	1	-0.528	-2.15*	0.168	-5.8	11.4	458*	244
CC(C)(C)NC(=O)Cn1c(=O)oc2cc(S(=O)(=O)N3CCc4ccccc43)ccc21	-0.709	0.213	-2.38*	-0.089	8.3	21.0	588	245
O=C(CCC1CCCC1)N1CCN(C(=O)c2ccco2)CC1	-0.283	-0.26	-2.99*	0.143	0.3	7.1	654	237
O=C(Cn1c(-c2cscn2)nc2ccccc21)Nc1cc(F)ccc1F	·	0.286	·	·	·	·	·	·
